Data reported in ChEMBL document CHEMBL1649230, “Aryl rhodanines specifically inhibit staphylococcal and enterococcal biofilm formation” (Antimicrob Agents Chemother, 2009).

What was measured:
Staphylococcus aureus [1] = experiment: Antimicrobial activity against community acquired methicillin-resistant Staphylococcus aureus isolate 27687 assessed as inhibition of bacterial biofilm after 18 hrs by broth microdilution method; assay type: functional
Method in brief: (§1)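 Biofilm MBIC on tissue culture-treated polystyrene 96-well plates. Twofold dilutions, 0.2 to 100 μM final, with 2% DMSO final. Inoculum was an overnight culture diluted 1:100 (~5 × 10^6 cells/well) in 0.5× TSB plus 1% glucose, grown 18 h at 37°C. Wells washed, heat-fixed 60°C 60 min, stained with 0.06% crystal violet, OD600 read. MBIC is the lowest concentration giving ≥80% inhibition versus untreated; geometric mean of ≥3 experiments.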

Staphylococcus aureus [2] = experiment: Antimicrobial activity against community acquired methicillin-resistant Staphylococcus aureus isolate 43349 assessed as inhibition of bacterial biofilm after 18 hrs by broth microdilution method; assay type: functional; method in brief: as §1
Staphylococcus aureus [3] = experiment: Antimicrobial activity against Staphylococcus aureus ATCC 35556 on medical grade silicone disk assessed as inhibition of bacterial biofilm after 18 hrs by broth microdilution method; assay type: functional, organism-based

Compound | MBIC (Staphylococcus aureus [1]) [µM] | MBIC (Staphylococcus aureus [2]) [µM] | Activity (Staphylococcus aureus [3])
C=CCOc1cc(/C=C2\SC(=S)N(c3ccc(F)cc3)C2=O)ccc1O | 50 |  | 
CCOc1cc(/C=C2\SC(=S)N(c3ccc(F)cc3)C2=O)ccc1O |  | 35.4 | Dose-dependent effect
